Measurements pooled from the literature.
Compare with care: the assays were run in different laboratories.
Target: Mitogen-activated protein kinase kinase kinase kinase 1 (MAP4K1, Homo sapiens, UniProt Q92918)

CN(C)C(=O)Cn1cc(-c2nc([C@@](C)(c3ccc(-c4cnc(N)nc4)cc3)C3CC3)no2)cn1
remaining binding (cell-free assay, competition with immobilised ligand; 1 µM): 100%

CN(C)c1nccc(-c2cnn3ncccc23)n1
remaining binding (binding; 1 µM): 100%

Cc1cnc(Nc2ccc(C(=O)N3CCC(N4CCCC4)CC3)cc2)nc1-c1cc2ccccc2s1
remaining binding (binding, competition with immobilised ligand; 1 µM): 22%

O=C(NCC1CCOCC1)c1n[nH]cc1NC(=O)c1c(F)cccc1F
remaining binding (binding, competition with immobilised ligand; 1 µM): 71%

C[C@@H]1CCN(c2nccc(-c3cnn4ncccc34)n2)C1
remaining binding (binding; 1 µM): 100%

CCOCCn1cc(C(=O)Nc2ccc(-n3nc(-c4cccnc4)cc3C(F)(F)F)cn2)ccc1=O
remaining binding (cell-free assay, competition with immobilised ligand; 1 µM): 81%

COc1ncc2cc3ccccc3nc2c1C#N
remaining binding (cell-free assay, competition with immobilised ligand; 5 µM): 89%

N[C@@H]1CCN(c2nccc(-c3cnn4ncccc34)n2)C1
remaining binding (binding; 1 µM): 100%

CO[C@H]1CC[C@H](CNc2ccc(S(=O)(=O)NC(=O)c3ccc(N4CCN(CC5=C(c6ccc(Cl)cc6)CC(C)(C)CC5)CC4)cc3Oc3cnc4[nH]ccc4c3)cc2[N+](=O)[O-])CC1
remaining binding (cell-free assay, competition with immobilised ligand; 1 µM): 69%

COc1ccnn2ncc(-c3ccnc(N(C)C)n3)c12
remaining binding (binding; 1 µM): 100%

O=C(c1ccc(Nc2ncc(Cl)c(-c3ccc(Cl)s3)n2)cc1)N1CCC(N2CCCC2)CC1
remaining binding (binding, competition with immobilised ligand; 1 µM): 12%

F[C@@H]1CCN(c2nccc(-c3cnn4ncccc34)n2)C1
remaining binding (binding; 1 µM): 100%

O=C(c1ccc(Nc2nccc(-c3cc4ccccc4s3)n2)cc1)N1CCC(N2CCCC2)CC1
remaining binding (binding, competition with immobilised ligand; 1 µM): 84%

COCCOc1nc(-c2ccc(Cl)nc2)nc2c1CN(C(=O)c1ncn3ccccc13)CC2
remaining binding (cell-free assay, competition with immobilised ligand; 0.1 µM): 92%

CN(C)c1ncc(F)c(-c2cnn3ncccc23)n1
remaining binding (binding; 1 µM): 100%

CNC(=O)[C@@H]1CC[C@@H](n2c(-c3ccc4cnccc4c3)nc3ccc(C(=O)NCc4cccc(C(N)=O)c4)cc32)C1
remaining binding (binding, competition with immobilised ligand; 1 µM): 82%

CSc1cccnc1N1CCN(Cc2nc3ccccc3[nH]2)CC1
remaining binding (cell-free assay, competition with immobilised ligand; 1 µM): 100%

COc1cnc(Nc2cccc(S(N)(=O)=O)c2)nc1N1CCN(c2ccccc2)C(=O)C1
remaining binding (binding, competition with immobilised ligand; 1 µM): 87%

FC(F)(F)c1ccc2c(c1)nc(-c1cccnc1)n2C1CC1
remaining binding (cell-free assay, competition with immobilised ligand; 1 µM): 93%

C=CC(=O)N1CCC(C(=O)NCC(=O)N2CCN(c3nc(-c4cnc(N)nc4C(F)F)nc(N4CCOCC4)n3)CC2)CC1
remaining binding (binding, competition with immobilised ligand; 1 µM): 100%

CC1CCCN1c1nccc(-c2cnn3ncccc23)n1 (stereo not shown)
remaining binding (binding; 1 µM): 100%

Cc1cc(-n2nc(Cc3cc(F)cc(C(F)(F)F)c3)nc2C)ccc1C(N)=O
remaining binding (cell-free assay, competition with immobilised ligand; 1 µM): 100%
